Data from ChEMBL document CHEMBL5712917, “G9a regulates tumorigenicity and stemness through genome-wide DNA methylation reprogramming in non-small cell lung cancer” (Clin Epigenetics, 2020).
Active and inactive are the calls of the source.

Legend:
[1] = system: LCSC-1; assay: Antitumor activity against human LCSC-1 cells assessed as decrease in tumor sphere formation at 10 uM for 72 hrs; assay type: functional, cell-based
In short: (§1)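 Single cells from accutase-dissociated tumorspheres, 50,000–100,000 per well, grown in serum-free sphere medium (B-27, EGF, FGF, heparin). Exposed to 10 μM inhibitor at 37 °C for 72 h, then imaged. Sphere-forming capacity was scored by sphere size, and treated cells were compared with control by t test.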

[2] = system: LCSC-4; assay: Antitumor activity against human LCSC-4 cells xenografted in NOD-SCID mouse assessed as suppression of tumor volume at 10 mg/kg, ip administered for 8 weeks; assay type: functional, organism-based
In short: (§2)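 NOD-SCID mice given 100,000 single cells from dissociated wild-type TIC spheres subcutaneously. Established tumors split into vehicle or 10 mg/kg inhibitor groups, dosed intraperitoneally for 8 weeks. Tumor size measured weekly and tumor weight taken at euthanasia. Tumors fixed in 10% formaldehyde and stained by IHC (×20) for G9A, H3K9Me2, FOXP1 and SP5; t test.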

[3] = system: LCSC-4; assay: Antitumor activity against human LCSC-4 cells assessed as decrease in tumor sphere formation at 10 uM for 72 hrs; assay type: functional, cell-based; in short: as §1
[4] = system: LCSC-4; assay: Antitumor activity against human LCSC-4 cells assessed as increase in CDYL2 expression by Western blot analysis; assay type: functional, cell-based
In short: (§3)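 Western blot on TICs exposed to G9A inhibitor. Cells lysed in 2X SDS buffer; 10 μl lysate or 20 μg protein run on 4–12% SDS-PAGE, transferred to PVDF, blocked in 5% non-fat milk/TBST, then probed with primary and secondary antibodies against each target protein.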

[5] = system: LCSC-4; assay: Antitumor activity against human LCSC-4 cells xenografted in NOD-SCID mouse assessed as increase in FOXP1 expression at 10 mg/kg, ip administered for 8 weeks by immunohistochemical staining assay; assay type: functional, organism-based; in short: as §2
[6] = system: LCSC-2; assay: Antitumor activity against human LCSC-2 cells assessed as increase in SP5 expression by Western blot analysis; assay type: functional, cell-based; in short: as §3
[7] = system: LCSC-4; assay: Antitumor activity against human LCSC-4 cell assessed as decrease in cell proliferation at 10 uM for 72 hrs by CCK-8 assay; assay type: functional, cell-based
In short: (§4)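 TIC spheres dissociated to single cells with accutase and grown in serum-free DMEM/F12 with B-27, 25 ng/ml EGF, 25 ng/ml FGF and heparin. Cells were treated with 10 μM inhibitor at 37 °C for 72 h in 96-well format. CCK-8 solution was then added for 1–4 h and absorbance read at 450 nm. Groups compared against control by t test.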

[8] = system: LCSC-2 (human); assay: Antitumor activity against human LCSC-2 cells xenografted in NOD-SCID mouse assessed as increase in SP5 expression at 10 mg/kg, ip administered for 8 weeks by immunohistochemical staining assay
[9] = system: LCSC-4; assay: Antitumor activity against human LCSC-4 cells xenografted in NOD-SCID mouse assessed as decrease in H3K9Me2 expression at 10 mg/kg, ip administered for 8 weeks by immunohistochemical staining assay; assay type: functional, organism-based; in short: as §2
[10] = system: LCSC-4; assay: Antitumor activity against human LCSC-4 cells xenografted in NOD-SCID mouse assessed as increase in SP5 expression at 10 mg/kg, ip administered for 8 weeks by immunohistochemical staining assay; assay type: functional, organism-based; in short: as §2
[11] = system: LCSC-2; assay: Antitumor activity against human LCSC-2 cells assessed as increase in ROBO1 expression by Western blot analysis; assay type: functional, cell-based; in short: as §3
[12] = system: LCSC-2; assay: Antitumor activity against human LCSC-2 cells assessed as increase in DPP4 expression by Western blot analysis; assay type: functional, cell-based; in short: as §3
[13] = system: LCSC-2; assay: Antitumor activity against human LCSC-2 cells assessed as decrease in tumor sphere formation at 10 uM for 72 hrs; assay type: functional, cell-based; in short: as §1
[14] = system: LCSC-2 (human); assay: Antitumor activity against human LCSC-2 cells xenografted in NOD-SCID mouse assessed as suppression of tumor volume at 10 mg/kg, ip administered for 8 weeks
[15] = system: LCSC-2; assay: Antitumor activity against human LCSC-2 cells assessed as increase in FOXP1 expression by Western blot analysis; assay type: functional, cell-based; in short: as §3
[16] = system: LCSC-4; assay: Antitumor activity against human LCSC-4 cells assessed as increase in SP5 expression by Western blot analysis; assay type: functional, cell-based; in short: as §3
[17] = system: LCSC-2 (human); assay: Antitumor activity against human LCSC-2 cells xenografted in NOD-SCID mouse assessed as decrease in G9a expression at 10 mg/kg, ip administered for 8 weeks by immunohistochemical staining assay
[18] = system: LCSC-2 (human); assay: Antitumor activity against human LCSC-2 cells xenografted in NOD-SCID mouse assessed as decrease in H3K9Me2 expression at 10 mg/kg, ip administered for 8 weeks by immunohistochemical staining assay
[19] = system: LCSC-1; assay: Antitumor activity against human LCSC-1 cells assessed as decrease in cell proliferation at 10 uM for 72 hrs by CCK-8 assay; assay type: functional, cell-based; in short: as §4
[20] = system: LCSC-4; assay: Antitumor activity against human LCSC-4 cells assessed as increase in ROBO1 expression by Western blot analysis; assay type: functional, cell-based; in short: as §3
[21] = system: LCSC-4; assay: Antitumor activity against human LCSC-4 cells assessed as increase in FOXP1 expression by Western blot analysis; assay type: functional, cell-based; in short: as §3
[22] = system: LCSC-4; assay: Antitumor activity against human LCSC-4 cells xenografted in NOD-SCID mouse assessed as decrease in G9a expression at 10 mg/kg, ip administered for 8 weeks by immunohistochemical staining assay; assay type: functional, organism-based; in short: as §2
[23] = system: LCSC-2; assay: Antitumor activity against human LCSC-2 cells assessed as decrease in cell proliferation at 10 uM for 72 hrs by CCK-8 assay; assay type: functional, cell-based; in short: as §4
[24] = system: LCSC-4; assay: Antitumor activity against human LCSC-4 cells assessed as increase in DPP4 expression by Western blot analysis; assay type: functional, cell-based; in short: as §3
[25] = system: LCSC-2; assay: Antitumor activity against human LCSC-2 cells assessed as increase in STAMBPL1 expression by Western blot analysis; assay type: functional, cell-based; in short: as §3
[26] = system: LCSC-4; assay: Antitumor activity against human LCSC-4 cells assessed as increase in STAMBPL1 expression by Western blot analysis; assay type: functional, cell-based; in short: as §3
[27] = system: LCSC-2; assay: Antitumor activity against human LCSC-2 cells assessed as increase in CDYL2 expression by Western blot analysis; assay type: functional, cell-based; in short: as §3
[28] = system: LCSC-2 (human); assay: Antitumor activity against human LCSC-2 cells xenografted in NOD-SCID mouse assessed as increase in FOXP1 expression at 10 mg/kg, ip administered for 8 weeks by immunohistochemical staining assay

Measured: Activity

COc1cc2c(NC3CCN(C(C)C)CC3)nc(N3CCC(F)(F)CC3)nc2cc1OCCCN1CCCC1
active: all assays above
